Measured values from ChEMBL document CHEMBL1240445, “Synthesis, antioxidant and DNA cleavage activities of novel indole derivatives” (Eur J Med Chem, 2010).
Activity calls are given as the source filed them. No cut-off for these calls is given here.

Columns and labels:
[1] = system: Nucleic Acid; experiment: cleavage of Escherichia coli DNA by agarose gel electrophoresis; type: nucleic-acid assay
How it was run: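 Genomic DNA from E. coli grown 24 h at 37 °C in nutrient broth, isolated by SDS lysis, phenol and chloroform:isoamyl alcohol extraction, ethanol precipitation. Samples (1 mg/ml stock in DMF) added to DNA, incubated 2 h at 37 °C, mixed 1:1 with bromophenol blue, run on agarose gel in TAE beside DNA marker, 50 V for 30 min.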

[2] = Antioxidant activity assessed as ferric reduction; type: functional
How it was run: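 Reducing power: sample with 200 mmol/L sodium phosphate buffer (pH 6.6) and 2.5 mL 1% potassium ferricyanide, held 50 °C for 20 min, then 2.5 mL 10% (w/v) trichloroacetic acid added.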

[3] = Antioxidant activity assessed as equivalence of ascorbic acid; type: functional
How it was run: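 Phosphomolybdenum total antioxidant capacity: 10, 50 and 500 µg sample mixed with 1.9 mL reagent (0.6 M sulfuric acid, 28 mM sodium phosphate, 4 mM ammonium molybdate), heated 95 °C for 90 min, cooled; absorbance at 695 nm against blank. Expressed as ascorbic acid equivalents from an ascorbic acid standard graph.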

[4] = system: Radical scavenging activity; experiment: Antioxidant activity assessed as DPPH radical scavenging activity; type: functional
How it was run: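 DPPH method: 10, 50 and 100 µg sample or BHA brought to 100 µl with MeOH, plus 5 mL 0.1 mM methanolic DPPH, shaken, left 20 min at 27 °C; absorbance at 517 nm versus control lacking sample. % scavenging = [(control OD − sample OD)/control OD] × 100.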

Activity [1]	Structure (SMILES)	Activity [2]	Activity [3]	Activity [4]
Active	O=C1NC(=O)C(=C(/C=C/c2c[nH]c3ccccc23)c2ccc(Cl)cc2)C(=O)N1	Active	Active	–
Active	O=C1NC(=O)C(=C(/C=C/c2c[nH]c3ccccc23)c2ccccc2)C(=O)N1	Active	Active	–
Active	Cc1ccc2[nH]c(-c3ccccc3)c(/C=C/C(=C3C(=O)NC(=O)NC3=O)c3ccc(Cl)cc3)c2c1	–	–	–
Active	Cc1ccc(C(/C=C/c2c[nH]c3ccccc23)=C2C(=O)NC(=O)NC2=O)cc1	Active	Active	–
Active	Cc1ccc(C(/C=C/c2c(-c3ccccc3)[nH]c3ccc(Cl)cc23)=C2C(=O)NC(=O)NC2=O)cc1	–	–	Active
Active	Cc1ccc(C(/C=C/c2c(-c3ccccc3)[nH]c3ccc(C)cc23)=C2C(=O)NC(=O)NC2=O)cc1	–	–	–
Active	Cc1ccc2[nH]c(-c3ccccc3)c(/C=C/C(=C3C(=O)NC(=O)NC3=O)c3ccccc3)c2c1	–	–	–
Active	O=C1NC(=O)C(=C(/C=C/c2c(-c3ccccc3)[nH]c3ccc(Cl)cc23)c2ccccc2)C(=O)N1	–	–	Active
Active	O=C1NC(=O)C(=C(/C=C/c2c(-c3ccccc3)[nH]c3ccc(Cl)cc23)c2ccc(Cl)cc2)C(=O)N1	–	–	Active
